CHO parental Ca – counter-screen for OX1R antagonists: effect in parental CHO cells. inhibition, % at 5.6 µM. 330,000 compounds, 0.63% hits. parental CHO-K1, ATP-induced calcium, Fluo-8 fluorescence;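 active means inhibition above that plate's mean sample inhibition plus 3 SD, cut at about 26% in these data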
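Assay system – parental CHO cells · Reagent – ATP stimulus · Detection – intracellular calcium via Fluo-8 no-wash fluorescent dye · Evaluation – percent inhibition of ATP-evoked calcium rise, normalized to controls · Controls – ATP wells versus no-ATP DMSO wells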
OX1R antag-1 – blocks the human orexin 1 receptor; 330,000 compounds, 0.43% hits; inhibition, % at 5 µM; AID 434989; CHO/OX1R cells, Fluo-8 calcium fluorescence, orexin A; O43613;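 active means inhibition above its plate's threshold, mean inhibition of all tested compounds on the plate plus 3 SD, cut at about 37% in these data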
GalR3 antagonist – antagonists of human GalR3. 360,000 compounds, 0.44% hits. inhibition, % at 3 µM. HEK293 GalR3-CNG cAMP membrane potential fluorescence; galR3 body fused to GalR1 C-terminus. O60755. AID 651719;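 active means inhibition above the screen-wide average plus 3 SD, cut at about 13% in these data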;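 further: forskolin and galanin both at EC90 stimulate the cells; cAMP rise reported by CNG channel membrane potential dye signal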
Target sequence (O60755 1-299 limits assumed): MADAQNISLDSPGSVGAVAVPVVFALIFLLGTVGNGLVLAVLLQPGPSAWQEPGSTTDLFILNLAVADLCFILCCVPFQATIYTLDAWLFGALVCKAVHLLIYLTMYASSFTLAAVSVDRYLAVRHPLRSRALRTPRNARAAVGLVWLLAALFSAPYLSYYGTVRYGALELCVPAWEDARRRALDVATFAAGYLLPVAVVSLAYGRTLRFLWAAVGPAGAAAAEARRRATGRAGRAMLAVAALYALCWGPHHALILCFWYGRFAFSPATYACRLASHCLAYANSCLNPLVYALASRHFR
GPR7 antag – antagonists of human GPR7 (neuropeptides B/W receptor 1). P48145. GPR7-expressing cells, fluorescence antagonist assay. inhibition, % at 4.4 µM. 290,000 compounds, 1.1% hits; in the data active means inhibition above about 16%, passing the limit was not always enough;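 further: cells stimulated with the agonist NPW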
Target sequence (P48145 whole entry, looked up): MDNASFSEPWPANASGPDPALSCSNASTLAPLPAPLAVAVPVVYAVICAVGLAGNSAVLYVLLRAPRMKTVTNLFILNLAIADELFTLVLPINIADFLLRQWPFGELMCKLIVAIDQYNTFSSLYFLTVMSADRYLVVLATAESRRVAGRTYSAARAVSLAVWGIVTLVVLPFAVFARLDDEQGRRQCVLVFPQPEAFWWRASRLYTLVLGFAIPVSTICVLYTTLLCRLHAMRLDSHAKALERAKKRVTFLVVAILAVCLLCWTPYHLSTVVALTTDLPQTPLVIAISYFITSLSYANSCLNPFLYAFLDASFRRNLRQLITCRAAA
OX1R antag-2 – blocks the human orexin 1 receptor | O43613 | OX1R-expressing cells, FRET antagonist read-out | inhibition, % at 6.6 µM | 330,000 compounds, 1.8% hits; in the data active means inhibition mostly above about 38%, no sharp cut-off; inactive means mostly below about 40%
Hits are given with their value; n = inactive; x = no result given. Hits are enriched below; roughly 3.1% of the tested compounds scored in any of these assays.

SMILES | CHO parental Ca | OX1R antag-1 | GalR3 antagonist | GPR7 antag | OX1R antag-2
Cc1cccn2cc(-c3ccccc3)nc12 | n | n | n | n | n
Cc1ccc(S(=O)(=O)n2ccc3c(OCCOCCSCC(NC(=O)OC(C)(C)C)C(=O)O)cccc32)cc1 (stereo not given) | n | n | n | n | n
COC(=O)C1=C(C)N(Cc2ccccc2C(F)(F)F)C(=NCc2ccc3c(c2)OCO3)NC1CCc1ccccc1 (stereo not given) | x | x | n | x | x
Cc1cc(C)cc(NC(=O)c2ccc([N+](=O)[O-])o2)c1 | x | x | n | n | x
CCOC(=O)C1CCN(C(=O)C2CCN(S(=O)(=O)c3cccc4nsnc34)CC2)CC1 | n | n | n | n | n
COc1ccc(C(=O)NC(=S)NNC(=O)c2ccc(C)cc2)cc1 | 49 | 59 | n | x | n
Cc1cccc(NC(=S)/N=C(\N)Nc2nc(C)c3ccccc3n2)c1 | n | n | n | n | 76
COc1ccc2cc3cc(C(=O)NCc4ccco4)oc3nc2c1 | n | n | n | n | 54
Cc1ccccc1C(=O)c1cccn1CC(=O)NCC(C)c1ccccc1 (stereo not given) | n | n | n | n | 39
CN(Cc1nccn1C)C(=O)CC1C(=O)NCCN1Cc1cccc(Oc2ccccc2)c1 (stereo not given) | n | n | n | n | n
COc1ccc(NC2CCCN(C(=O)c3cn(C)c4ccccc34)C2)cc1 (stereo not given) | n | n | n | n | 38
O=C(OCC(=O)N(CCc1ccccc1)Cc1ccccc1)c1ccccc1NCCO | n | n | n | n | n
COc1ccc(N2C(=NC(=O)CC3CCCCC3)SC3CS(=O)(=O)CC32)cc1 (stereo not given) | n | n | n | n | n
Nc1c(C(=O)c2ccccc2)oc2ccc(Br)cc12 | n | n | n | n | 59.4
COC(=O)N1C[C@H](OC(=S)Nc2ccc(OC)cc2OC)[C@H]2C[C@@H]1c1ccccc1O2 | x | x | n | x | x
Cc1ccc(S(=O)(=O)NC(CC(=O)OCc2ccccc2)C(=O)OCc2ccccc2)cc1 (stereo not given) | x | x | n | x | x
COc1ccccc1C1CC(c2ccc(C)cc2)Nc2ncnn21 (stereo not given) | n | n | n | 14.2 | n
O=C(COc1coc(CN2CCCc3ccccc32)cc1=O)Nc1ccc([N+](=O)[O-])cc1 | n | n | n | x | n
O=C(CN1CCN(CCN2C(=O)c3cccc4cccc(c34)C2=O)CC1)c1ccc(F)cc1 | n | n | n | n | 45
CN(CC(=O)N1CCc2ccccc21)S(=O)(=O)c1cccc2cccnc12 | n | n | n | n | 60
Cc1ncoc1C(=O)Nc1ncc([N+](=O)[O-])s1 | n | n | n | n | n
CCc1nc2ccc(C(=O)N3CCN(S(=O)(=O)CC)CC3)cn2c1N(CCC(C)C)CCN(C)C | x | x | n | x | x
O=C(N/N=C/c1ccc(-c2ccc([N+](=O)[O-])cc2)o1)c1cccnc1 | n | n | n | n | n
COc1ccc(C2=Nn3c([n+](C)c4ccccc43)SC2)cc1 | n | n | n | n | 41.8
COC(=O)C1CCCN1S(=O)(=O)c1ccc2ccccc2c1 (stereo not given) | n | n | n | n | n
SMILES | CHO parental Ca | OX1R antag-1 | GalR3 antagonist | GPR7 antag | OX1R antag-2
CN(C)c1ccc(N=Nc2ccccc2C(=O)OCC(=O)N2CCCCCC2)cc1 | 29.2 | n | n | n | n
CCOP(=O)(OCC)C(NC(=O)c1cc([N+](=O)[O-])cc([N+](=O)[O-])c1)C(F)(F)F (stereo not given) | n | n | n | n | 67
CC(NCc1ccccc1Cl)C(=O)Nc1ccc(C#N)cc1 (stereo not given) | n | n | n | 18.4 | n
CCN(CC)S(=O)(=O)c1ccc(C(=O)OCCNC(=O)c2cccnc2)cc1 | n | n | n | n | n
C/C(=C\c1ccc(N)cc1)c1nc2ccccc2[nH]1 | n | n | n | n | n
COc1cc(C(=S)N2CCCC2)ccc1OS(=O)(=O)c1ccc(NC(C)=O)cc1 | n | n | n | n | n
N=c1n(CCN2CCCCC2)c2ccccc2n1CC(O)c1ccc(Cl)c(Cl)c1 (stereo not given) | n | n | n | 36.2 | n
Cc1csc(NC(=O)c2cc3c(s2)-c2ccccc2OC3)n1 | n | n | n | n | 69.0
Cc1[nH][nH]c(=O)c1C(c1ccc(-c2ccccc2C(=O)O)o1)c1c(C)[nH][nH]c1=O | n | n | n | n | 50
S=C(NCc1ccc(Cl)cc1)Nc1ccncc1 | 52 | n | n | n | n
Cc1cc(N2CCN(C(=O)OC(C)(C)C)C[C@@H]2C)ccc1N1CCS(=O)(=O)CC1 | x | x | n | x | x
O=C(CSc1ccc(-c2ccccc2)nn1)N1CCOCC1 | n | n | n | n | 49
CCCCOc1ncnc2c1[nH]c1ccccc12 | n | n | n | n | 73
COc1ccc(-c2noc(-c3ccccc3C(=O)Nc3cccnc3)n2)cc1OC | n | n | n | n | n
CCOc1ccc(N2CC(C(=O)Nc3cc(S(=O)(=O)N4CCCCC4)ccc3C)CC2=O)cc1 (stereo not given) | n | n | n | x | n
COc1ccc(OC)c(COC(=O)c2cc([N+](=O)[O-])ccc2N2CCOCC2)c1 | n | n | n | x | 32
Cc1ccc(C(=O)Nc2cccc(-c3cn4ccccc4n3)c2)cc1 | n | n | n | n | n
CN(C)CCCN1C(=O)c2cccc3cccc(c23)C1=O | n | n | n | n | 56
O=C(c1ccc([N+](=O)[O-])o1)N1CCCCCC1 | n | n | n | x | 27.8
CN(C)c1ccc(/C=C2/C[N+](C)(C)C/C(=C/c3ccc(N(C)C)cc3)C2=O)cc1 | x | x | n | x | x
COc1cccc(C(C(=O)NCc2ccccc2)N2CCN(c3ccccc3F)CC2)c1OC (stereo not given) | x | x | n | x | x
COc1ccc(-c2noc(-c3ccccc3C(=O)Nc3cccnc3)n2)cc1 | n | n | n | 14 | n
Cc1ccc(NC2=C/C(=N\S(=O)(=O)c3cccs3)c3ccccc3C2=O)c(C)c1 | n | n | x | n | n
Cc1nc2cc(-c3sccc3-n3cccc3)nn2c(C)c1C | n | n | n | n | 52.1
CCCCC(CC)C(=O)Nc1ncc([N+](=O)[O-])s1 (stereo not given) | 38 | n | n | n | n
SMILES | CHO parental Ca | OX1R antag-1 | GalR3 antagonist | GPR7 antag | OX1R antag-2
CC(C)(C)C(=O)NC(=S)NNC(=O)c1ccncc1 | n | n | n | n | n
CCOP(=O)(OCC)C(C)(C)NC(=O)c1cc([N+](=O)[O-])cc([N+](=O)[O-])c1 | n | n | n | n | 59
CCc1cccc(NC(=O)CCCn2nc(CC)n3c(cc4occc43)c2=O)c1 | n | n | n | n | 42.5
O=C(Nc1cccc(-c2cn3ccccc3n2)c1)c1ccccc1 | n | n | n | n | 52.9
CN(c1ccc(C(=O)N2CCCCC2)cc1)S(=O)(=O)c1ccccc1 | 38 | 42 | n | n | n
CN1/C(=C/C(=S)NC(=O)C2(C)CC2(Cl)Cl)C(C)(C)c2ccccc21 (stereo not given) | n | n | n | n | n
COC(=O)C1=C(C)NC(=S)NC1c1ccc(OCC(=O)N2CCCCC2)c(OC)c1 (stereo not given) | n | n | n | n | n

High-throughput results: PubChem, The Scripps Research Institute Molecular Screening Center
